Source: ChEMBL document CHEMBL5653631, “A Potent and Selective ULK1 Inhibitor Suppresses Autophagy and Sensitizes Cancer Cells to Nutrient Stress” (iScience, 2018)

Tests used:
[1] = biological target: T1, Serine/threonine-protein kinase ULK3 (Homo sapiens) (UniProt Q6PHR2); assay: Inhibition of human recombinant ULK3 at 40 nM in presence of ATP by radiometric assay relative to control
T1 sequence (whole entry): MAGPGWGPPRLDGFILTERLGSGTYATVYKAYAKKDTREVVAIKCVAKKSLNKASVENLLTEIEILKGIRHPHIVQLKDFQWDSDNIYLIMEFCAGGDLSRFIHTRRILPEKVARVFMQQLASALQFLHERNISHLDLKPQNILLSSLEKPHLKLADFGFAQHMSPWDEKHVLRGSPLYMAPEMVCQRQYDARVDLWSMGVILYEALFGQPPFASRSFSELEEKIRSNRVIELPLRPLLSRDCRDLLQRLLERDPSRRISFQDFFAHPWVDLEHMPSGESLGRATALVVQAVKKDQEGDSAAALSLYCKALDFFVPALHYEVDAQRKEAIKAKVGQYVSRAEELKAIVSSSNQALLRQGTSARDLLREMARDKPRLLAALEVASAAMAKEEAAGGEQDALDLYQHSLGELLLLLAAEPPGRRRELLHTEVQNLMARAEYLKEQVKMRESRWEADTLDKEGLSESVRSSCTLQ

[2] = biological target: Serine/threonine-protein kinase 33 (Homo sapiens) (UniProt Q9BYT3); assay: Inhibition of human recombinant STK33 at 40 nM in presence of ATP by radiometric assay relative to control
Sequence of Serine/threonine-protein kinase 33 (Homo sapiens) (Q9BYT3 whole entry, looked up): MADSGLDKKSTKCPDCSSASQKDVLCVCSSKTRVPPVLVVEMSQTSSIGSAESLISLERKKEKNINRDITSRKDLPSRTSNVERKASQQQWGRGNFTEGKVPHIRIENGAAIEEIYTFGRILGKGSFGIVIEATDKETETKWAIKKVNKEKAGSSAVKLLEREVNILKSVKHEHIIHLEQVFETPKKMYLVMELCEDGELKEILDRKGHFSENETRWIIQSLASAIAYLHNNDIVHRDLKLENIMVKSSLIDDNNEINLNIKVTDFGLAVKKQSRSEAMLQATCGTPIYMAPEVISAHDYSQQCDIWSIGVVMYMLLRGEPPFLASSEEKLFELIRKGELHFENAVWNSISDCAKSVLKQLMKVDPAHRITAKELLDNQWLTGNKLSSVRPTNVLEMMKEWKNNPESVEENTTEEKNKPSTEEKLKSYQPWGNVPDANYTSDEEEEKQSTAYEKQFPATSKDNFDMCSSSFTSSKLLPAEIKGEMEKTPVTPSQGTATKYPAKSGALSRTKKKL

[3] = biological target: 5'-AMP-activated protein kinase catalytic subunit alpha-2 (Homo sapiens) (UniProt P54646); assay: Inhibition of human recombinant AMPKa2 at 500 nM related to control ULK1
Sequence of 5'-AMP-activated protein kinase catalytic subunit alpha-2 (Homo sapiens) (P54646 whole entry, looked up): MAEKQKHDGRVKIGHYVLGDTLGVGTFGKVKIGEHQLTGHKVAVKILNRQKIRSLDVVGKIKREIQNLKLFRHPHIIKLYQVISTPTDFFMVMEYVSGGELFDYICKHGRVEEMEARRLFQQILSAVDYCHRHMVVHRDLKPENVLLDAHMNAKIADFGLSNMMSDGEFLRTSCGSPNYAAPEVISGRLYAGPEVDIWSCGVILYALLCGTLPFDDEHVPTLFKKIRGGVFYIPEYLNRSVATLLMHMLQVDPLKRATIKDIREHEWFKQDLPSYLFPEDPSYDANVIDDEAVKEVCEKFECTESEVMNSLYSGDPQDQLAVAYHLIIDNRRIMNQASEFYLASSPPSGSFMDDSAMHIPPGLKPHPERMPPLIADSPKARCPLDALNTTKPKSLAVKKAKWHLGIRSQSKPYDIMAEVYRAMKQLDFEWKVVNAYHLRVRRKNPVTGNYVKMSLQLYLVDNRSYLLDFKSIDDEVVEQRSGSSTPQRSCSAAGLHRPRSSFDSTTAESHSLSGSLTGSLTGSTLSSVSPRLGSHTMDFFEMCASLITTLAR
Method in brief: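 Panel of 327 recombinant human kinases, each assayed in vitro by radiometric activity assay in duplicate at a single inhibitor concentration per compound, chosen with reference to its ULK1 inhibition. Activity remaining was expressed as percent of vehicle control, and percent inhibition was calculated as 100 minus percent activity remaining.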

[4] = biological target: T2, Ephrin type-A receptor 1 (Homo sapiens) (UniProt P21709); assay: Inhibition of human recombinant EphA1 at 500 nM related to control ULK1
T2 sequence (whole entry): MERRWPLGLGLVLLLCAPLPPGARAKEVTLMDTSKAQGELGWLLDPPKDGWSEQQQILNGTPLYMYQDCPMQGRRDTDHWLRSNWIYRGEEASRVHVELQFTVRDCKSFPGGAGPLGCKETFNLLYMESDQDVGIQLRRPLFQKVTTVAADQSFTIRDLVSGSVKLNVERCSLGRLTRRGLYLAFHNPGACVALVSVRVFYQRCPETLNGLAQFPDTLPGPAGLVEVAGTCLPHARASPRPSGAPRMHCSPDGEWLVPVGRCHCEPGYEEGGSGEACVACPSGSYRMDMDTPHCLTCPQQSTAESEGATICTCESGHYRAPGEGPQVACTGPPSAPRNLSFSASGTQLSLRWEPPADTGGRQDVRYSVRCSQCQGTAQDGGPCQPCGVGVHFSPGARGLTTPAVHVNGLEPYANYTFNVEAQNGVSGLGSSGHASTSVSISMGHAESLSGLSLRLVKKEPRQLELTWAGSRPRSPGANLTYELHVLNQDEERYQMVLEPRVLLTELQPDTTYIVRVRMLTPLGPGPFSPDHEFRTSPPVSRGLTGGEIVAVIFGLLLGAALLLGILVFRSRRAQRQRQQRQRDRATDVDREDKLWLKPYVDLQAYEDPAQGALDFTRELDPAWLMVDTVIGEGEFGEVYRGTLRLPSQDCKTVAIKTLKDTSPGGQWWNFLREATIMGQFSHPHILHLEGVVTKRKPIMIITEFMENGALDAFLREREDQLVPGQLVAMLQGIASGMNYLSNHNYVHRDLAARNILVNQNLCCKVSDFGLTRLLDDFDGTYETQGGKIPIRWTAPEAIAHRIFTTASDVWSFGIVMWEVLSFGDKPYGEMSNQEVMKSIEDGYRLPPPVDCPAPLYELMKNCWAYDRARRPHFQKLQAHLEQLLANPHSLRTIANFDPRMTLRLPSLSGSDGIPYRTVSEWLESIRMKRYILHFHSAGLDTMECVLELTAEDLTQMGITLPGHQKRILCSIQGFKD

[5] = biological target: T3, Serine/threonine-protein kinase DCLK3 (Homo sapiens) (UniProt Q9C098); assay: Inhibition of human recombinant DCAMKL3 at 500 nM in presence of ATP by radiometric assay relative to control
T3 sequence (whole entry): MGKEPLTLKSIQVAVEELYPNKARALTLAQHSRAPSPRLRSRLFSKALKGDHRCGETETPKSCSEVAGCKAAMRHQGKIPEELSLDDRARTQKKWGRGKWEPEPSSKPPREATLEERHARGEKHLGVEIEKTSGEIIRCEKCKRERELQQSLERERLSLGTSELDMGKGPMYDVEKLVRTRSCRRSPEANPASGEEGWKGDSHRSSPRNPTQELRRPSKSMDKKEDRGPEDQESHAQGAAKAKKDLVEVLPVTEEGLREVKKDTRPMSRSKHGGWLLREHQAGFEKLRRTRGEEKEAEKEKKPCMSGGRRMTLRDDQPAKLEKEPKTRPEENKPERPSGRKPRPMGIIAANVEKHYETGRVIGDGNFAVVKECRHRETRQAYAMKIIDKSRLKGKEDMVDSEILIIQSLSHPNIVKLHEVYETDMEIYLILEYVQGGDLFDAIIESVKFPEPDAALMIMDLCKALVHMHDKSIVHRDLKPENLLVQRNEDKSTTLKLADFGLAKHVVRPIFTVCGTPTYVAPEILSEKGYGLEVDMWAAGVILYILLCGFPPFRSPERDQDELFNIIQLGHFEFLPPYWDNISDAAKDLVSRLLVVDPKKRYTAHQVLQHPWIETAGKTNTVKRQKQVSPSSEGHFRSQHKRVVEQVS

[6] = biological target: Myosin light chain kinase 2, skeletal/cardiac muscle (Homo sapiens) (UniProt Q9H1R3); assay: Inhibition of human recombinant skMLCK at 15 nM related to control ULK1
Sequence of Myosin light chain kinase 2, skeletal/cardiac muscle (Homo sapiens) (Q9H1R3 whole entry): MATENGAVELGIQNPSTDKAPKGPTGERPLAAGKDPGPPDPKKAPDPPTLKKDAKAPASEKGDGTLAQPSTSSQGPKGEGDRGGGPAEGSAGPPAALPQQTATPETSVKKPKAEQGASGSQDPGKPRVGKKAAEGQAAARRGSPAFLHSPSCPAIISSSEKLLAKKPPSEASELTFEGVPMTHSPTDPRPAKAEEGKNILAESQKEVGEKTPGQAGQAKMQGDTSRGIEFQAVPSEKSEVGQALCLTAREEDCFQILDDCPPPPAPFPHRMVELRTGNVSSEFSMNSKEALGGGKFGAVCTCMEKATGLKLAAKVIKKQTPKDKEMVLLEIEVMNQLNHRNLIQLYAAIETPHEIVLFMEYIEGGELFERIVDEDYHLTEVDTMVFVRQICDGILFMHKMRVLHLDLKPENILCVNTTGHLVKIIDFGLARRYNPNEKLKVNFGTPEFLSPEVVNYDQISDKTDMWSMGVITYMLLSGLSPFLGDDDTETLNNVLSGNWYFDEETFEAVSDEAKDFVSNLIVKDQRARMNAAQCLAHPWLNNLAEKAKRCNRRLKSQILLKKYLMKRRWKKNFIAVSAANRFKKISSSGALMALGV

[7] = biological target: Tyrosine-protein kinase Fgr (Homo sapiens) (UniProt P09769); assay: Inhibition of human recombinant FGR at 15 nM in presence of ATP by radiometric assay relative to control
Sequence of Tyrosine-protein kinase Fgr (Homo sapiens) (P09769 2-529 limits assumed): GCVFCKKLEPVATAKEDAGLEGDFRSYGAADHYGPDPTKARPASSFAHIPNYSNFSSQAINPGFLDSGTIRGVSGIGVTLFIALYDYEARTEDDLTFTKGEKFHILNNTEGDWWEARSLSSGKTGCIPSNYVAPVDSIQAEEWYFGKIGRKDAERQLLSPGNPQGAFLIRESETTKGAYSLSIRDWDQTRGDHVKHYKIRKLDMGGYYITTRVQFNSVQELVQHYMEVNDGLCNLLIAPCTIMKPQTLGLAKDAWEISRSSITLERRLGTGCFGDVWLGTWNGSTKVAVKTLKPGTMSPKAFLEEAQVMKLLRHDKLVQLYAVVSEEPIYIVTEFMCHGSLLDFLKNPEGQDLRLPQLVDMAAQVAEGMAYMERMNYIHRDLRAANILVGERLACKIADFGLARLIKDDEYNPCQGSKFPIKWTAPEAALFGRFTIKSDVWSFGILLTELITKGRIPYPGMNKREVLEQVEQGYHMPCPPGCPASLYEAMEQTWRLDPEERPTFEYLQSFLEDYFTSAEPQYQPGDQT

[8] = biological target: Receptor-interacting serine/threonine-protein kinase 2 (Homo sapiens) (UniProt O43353); assay: Inhibition of human recombinant RIPK2 at 15 nM related to control ULK1
Sequence of Receptor-interacting serine/threonine-protein kinase 2 (Homo sapiens) (O43353 whole entry): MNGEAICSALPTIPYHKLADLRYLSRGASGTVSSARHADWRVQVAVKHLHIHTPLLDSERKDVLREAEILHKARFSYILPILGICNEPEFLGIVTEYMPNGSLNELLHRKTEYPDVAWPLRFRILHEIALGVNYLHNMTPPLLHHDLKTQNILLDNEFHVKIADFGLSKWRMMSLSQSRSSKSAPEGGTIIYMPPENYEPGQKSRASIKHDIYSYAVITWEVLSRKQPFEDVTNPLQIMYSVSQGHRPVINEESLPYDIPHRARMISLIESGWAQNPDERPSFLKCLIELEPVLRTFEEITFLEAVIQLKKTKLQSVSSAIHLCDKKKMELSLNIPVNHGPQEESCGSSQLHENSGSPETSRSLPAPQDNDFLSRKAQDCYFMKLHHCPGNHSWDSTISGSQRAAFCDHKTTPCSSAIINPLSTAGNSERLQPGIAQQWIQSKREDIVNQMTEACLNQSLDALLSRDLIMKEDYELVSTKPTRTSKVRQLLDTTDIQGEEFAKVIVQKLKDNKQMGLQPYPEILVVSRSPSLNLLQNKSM

[9] = biological target: Serine/threonine-protein kinase PAK 6 (Homo sapiens) (UniProt Q9NQU5); assay: Inhibition of human recombinant PAK6 at 15 nM related to control ULK1
Sequence of Serine/threonine-protein kinase PAK 6 (Homo sapiens) (Q9NQU5 whole entry, looked up): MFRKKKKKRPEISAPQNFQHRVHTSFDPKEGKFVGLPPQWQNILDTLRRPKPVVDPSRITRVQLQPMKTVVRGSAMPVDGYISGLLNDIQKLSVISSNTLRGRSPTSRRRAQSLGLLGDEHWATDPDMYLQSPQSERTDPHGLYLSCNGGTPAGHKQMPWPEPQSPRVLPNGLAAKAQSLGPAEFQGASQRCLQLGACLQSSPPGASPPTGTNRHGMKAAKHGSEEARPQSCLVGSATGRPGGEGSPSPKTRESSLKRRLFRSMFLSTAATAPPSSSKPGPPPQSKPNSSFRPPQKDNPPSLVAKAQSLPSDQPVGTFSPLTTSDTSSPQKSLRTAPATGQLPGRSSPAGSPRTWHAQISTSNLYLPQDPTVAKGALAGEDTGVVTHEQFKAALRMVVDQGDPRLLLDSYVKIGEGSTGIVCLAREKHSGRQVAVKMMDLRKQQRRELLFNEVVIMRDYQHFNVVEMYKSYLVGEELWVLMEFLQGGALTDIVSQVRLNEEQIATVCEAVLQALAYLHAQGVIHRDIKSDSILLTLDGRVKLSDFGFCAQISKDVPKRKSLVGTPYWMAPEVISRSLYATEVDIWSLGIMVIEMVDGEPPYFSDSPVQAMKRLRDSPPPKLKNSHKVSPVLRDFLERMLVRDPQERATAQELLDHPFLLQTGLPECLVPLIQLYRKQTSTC

[10] = biological target: Serine/threonine-protein kinase Nek6 (Homo sapiens) (UniProt Q9HC98); assay: Inhibition of human recombinant NEK6 at 15 nM related to control ULK1
Sequence of Serine/threonine-protein kinase Nek6 (Homo sapiens) (Q9HC98 whole entry): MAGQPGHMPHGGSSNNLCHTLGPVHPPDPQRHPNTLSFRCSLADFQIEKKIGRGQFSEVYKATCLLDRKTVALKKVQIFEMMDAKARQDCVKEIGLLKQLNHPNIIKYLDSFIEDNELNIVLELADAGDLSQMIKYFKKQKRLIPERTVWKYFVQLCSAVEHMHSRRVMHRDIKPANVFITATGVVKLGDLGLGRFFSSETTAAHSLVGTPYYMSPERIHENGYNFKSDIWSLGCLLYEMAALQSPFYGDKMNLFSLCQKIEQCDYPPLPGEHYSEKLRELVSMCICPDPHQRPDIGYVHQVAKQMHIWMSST

[11] = biological target: BDNF/NT-3 growth factors receptor (Homo sapiens) (UniProt Q16620); assay: Inhibition of human recombinant TRKB at 15 nM related to control ULK1
Sequence of BDNF/NT-3 growth factors receptor (Homo sapiens) (Q16620 32-822 limits assumed): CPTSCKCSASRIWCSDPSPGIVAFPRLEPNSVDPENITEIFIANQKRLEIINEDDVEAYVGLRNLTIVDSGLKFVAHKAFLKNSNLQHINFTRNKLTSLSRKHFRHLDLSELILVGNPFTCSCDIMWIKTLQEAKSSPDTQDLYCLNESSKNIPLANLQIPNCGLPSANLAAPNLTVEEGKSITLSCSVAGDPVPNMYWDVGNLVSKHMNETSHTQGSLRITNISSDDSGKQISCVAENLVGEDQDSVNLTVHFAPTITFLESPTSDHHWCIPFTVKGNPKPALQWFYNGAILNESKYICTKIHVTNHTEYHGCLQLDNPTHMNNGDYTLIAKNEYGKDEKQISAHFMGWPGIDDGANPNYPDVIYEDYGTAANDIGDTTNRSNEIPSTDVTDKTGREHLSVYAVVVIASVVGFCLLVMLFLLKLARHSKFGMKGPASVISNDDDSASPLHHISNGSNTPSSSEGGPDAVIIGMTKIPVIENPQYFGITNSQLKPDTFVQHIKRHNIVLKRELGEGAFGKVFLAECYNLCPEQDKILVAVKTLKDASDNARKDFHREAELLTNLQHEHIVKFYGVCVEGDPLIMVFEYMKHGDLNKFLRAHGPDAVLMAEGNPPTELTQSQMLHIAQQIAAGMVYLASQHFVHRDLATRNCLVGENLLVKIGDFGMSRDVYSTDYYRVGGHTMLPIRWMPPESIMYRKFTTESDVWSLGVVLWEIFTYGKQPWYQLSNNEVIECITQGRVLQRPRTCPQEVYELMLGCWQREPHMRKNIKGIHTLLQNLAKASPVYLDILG

**Q.** For `O=C(N[C@@H](C1CC1)C(F)(F)F)c1cc(-c2cnn3cc(-c4ccc(F)cc4)cnc23)cs1`, which inhibition [1] is on record?
**A.** Its inhibition is 5%.

**Q.** What about the inhibition [2] of the same compound?
**A.** The inhibition was 19%.

**Q.** What does the source list for `CNC(=O)c1ccccc1Oc1nc(Nc2cc(OC)c(OC)c(OC)c2)ncc1Br`?
**A.** fold change (FC) [3]: 0.77; fold change (FC) [4]: 0.18; inhibition [5]: 0%

**Q.** Which results are given for `CC(C)[C@H](NC(=O)c1cc(-c2cnn3cc(-c4ccc(OCCN5CCCCC5)cc4)cnc23)cs1)C(F)(F)F`?
**A.** fold change (FC) [6]: 0.13; inhibition [7]: 43%; fold change (FC) [8]: 0.11; fold change (FC) [9]: 0; fold change (FC) [10]: 0.01; fold change (FC) [11]: 0
